Laboratory results from ChEMBL document CHEMBL1177640 (Bioorg Med Chem, 2010).
Values belong to the compound of their own block, whether it stands above or below them. The source made the active and inactive calls. The rule behind the calls is not given here.

Legend:
[1] = biological target: T1, Zinc finger protein GLI1 (Homo sapiens) (UniProt P08151); test: Inhibition of human Gli1-mediated transcriptional activity in human Rh30 cells up to 40 uM after 24 hrs by luciferase reporter gene assay; assay type: cell-based
T1 sequence (whole entry): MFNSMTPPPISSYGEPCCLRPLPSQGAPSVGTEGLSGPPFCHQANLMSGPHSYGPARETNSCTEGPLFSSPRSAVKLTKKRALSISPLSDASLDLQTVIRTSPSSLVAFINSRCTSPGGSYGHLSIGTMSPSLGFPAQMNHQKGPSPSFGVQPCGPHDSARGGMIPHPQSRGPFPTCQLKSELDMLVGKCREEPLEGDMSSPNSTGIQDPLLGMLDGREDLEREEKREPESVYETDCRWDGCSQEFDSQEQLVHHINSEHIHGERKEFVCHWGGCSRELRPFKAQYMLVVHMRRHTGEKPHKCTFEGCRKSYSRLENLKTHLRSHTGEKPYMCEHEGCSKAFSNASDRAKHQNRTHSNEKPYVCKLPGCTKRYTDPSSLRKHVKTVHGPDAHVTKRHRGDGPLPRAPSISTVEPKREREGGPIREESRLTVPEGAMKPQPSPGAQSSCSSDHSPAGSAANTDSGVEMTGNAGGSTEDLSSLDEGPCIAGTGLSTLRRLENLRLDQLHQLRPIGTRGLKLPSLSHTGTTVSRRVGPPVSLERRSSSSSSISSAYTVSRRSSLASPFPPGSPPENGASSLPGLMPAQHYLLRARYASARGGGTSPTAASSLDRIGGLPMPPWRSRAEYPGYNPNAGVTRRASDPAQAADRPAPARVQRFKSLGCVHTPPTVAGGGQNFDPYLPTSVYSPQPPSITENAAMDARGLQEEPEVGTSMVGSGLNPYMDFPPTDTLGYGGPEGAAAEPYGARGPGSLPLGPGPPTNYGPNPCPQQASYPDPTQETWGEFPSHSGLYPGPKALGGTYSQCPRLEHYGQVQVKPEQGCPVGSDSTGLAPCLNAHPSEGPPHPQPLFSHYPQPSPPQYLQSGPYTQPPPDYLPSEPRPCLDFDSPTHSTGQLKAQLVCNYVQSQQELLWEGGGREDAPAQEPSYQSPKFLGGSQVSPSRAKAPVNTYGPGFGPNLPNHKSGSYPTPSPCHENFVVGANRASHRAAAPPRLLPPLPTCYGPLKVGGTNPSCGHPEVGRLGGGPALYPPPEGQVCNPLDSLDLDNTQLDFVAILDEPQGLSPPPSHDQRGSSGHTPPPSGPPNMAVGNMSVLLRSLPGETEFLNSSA
Procedure, shortened: (§1)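 Rh30 cells without Gli1 transfection, transfected overnight with GliLuc-BS (500 ng/mL) and pRL-CMV (2.5 ng/mL), then replated in 96-well plates. Compound given in RPMI-1640/10% FBS for 24 h at 37 °C. Firefly luminescence divided by Renilla and normalized to DMSO-treated cells (0% inhibition), triplicates.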

C3H 10T1/2 [2] = test: Inhibition of Hh signal-induced alkaline phosphatase activity in mouse C3H10T1/2 cells after 4 days; assay type: functional, cell-based; conditions: C3H 10T1/2, 96 h
[3] = biological target: T1, Zinc finger protein GLI1 (Homo sapiens); test: Inhibition of human Gli1 expressed in mouse C3H10T1/2 cells assessed as inhibition of transcriptional activity at 10 to 20 uM after 24 hrs by luciferase reporter gene assay; assay type: cell-based; conditions: C3H 10T1/2
Procedure, shortened: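 C3H10T1/2 cells transiently transfected overnight with GliLuc-BS, pRL-TK Renilla control and human Gli1 (or mouse Gli2 for Gli2 lines), 250 ng/mL each for the Gli plasmids. Cells replated in 96-well plates, then exposed to compound in BME/10% FBS for 24 h at 37 °C. Firefly/Renilla dual-luciferase ratio normalized to DMSO, triplicates. Dose–response IC50 from curve fitting.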

BJ = test: Cytotoxicity against human BJ cells at 5 to 20 uM after 72 hrs by Alamar blue assay; assay type: cell-based
Procedure, shortened: (§2)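 Cells seeded 24 h ahead in 384-well plates at 1.0×10^3 (BJ) or 1.6×10^3 (Rh30) per well. Compound diluted from DMSO stock into medium and added in triplicate, then incubated 68 h at 37 °C. Alamar Blue added for a further 4 h, with fluorescence read at ex 510/em 590 nm. Viability normalized to DMSO (100%) and no-cell (0%) wells.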

SJRH30 [4] = test: Cytotoxicity against human Rh30 cells at 5 to 20 uM after 72 hrs by Alamar blue assay; assay type: functional, cell-based; procedure, shortened: as §2
Caco-2 [5] = test: Apparent permeability from basolateral to apical side of human Caco-2 cells at pH 7.4; assay type: ADME, cell-based; conditions: caco-2, pH 7.4
Procedure, shortened: (§3)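 Caco-2 cells grown 7 days on Transwell inserts in MEM with 10% FBS. Monolayers washed with HBSS/HEPES (10 mM, pH 7.4), then compound at 50 µM added to the apical or basolateral side and incubated 2 h at 37 °C. Receiver fractions quantified by UPLC/MS, triplicates. Papp = dQ/dt […].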

[6] = biological target: Transcription factor Jun (Homo sapiens) (UniProt P05412); test: Inhibition of transcriptional activity of AP1 transfected in mouse C3H10T1/2 cells at 20 uM after 24 hrs by luciferase reporter gene assay; assay type: cell-based; conditions: C3H 10T1/2
Transcription factor Jun (Homo sapiens), sequence (P05412 whole entry): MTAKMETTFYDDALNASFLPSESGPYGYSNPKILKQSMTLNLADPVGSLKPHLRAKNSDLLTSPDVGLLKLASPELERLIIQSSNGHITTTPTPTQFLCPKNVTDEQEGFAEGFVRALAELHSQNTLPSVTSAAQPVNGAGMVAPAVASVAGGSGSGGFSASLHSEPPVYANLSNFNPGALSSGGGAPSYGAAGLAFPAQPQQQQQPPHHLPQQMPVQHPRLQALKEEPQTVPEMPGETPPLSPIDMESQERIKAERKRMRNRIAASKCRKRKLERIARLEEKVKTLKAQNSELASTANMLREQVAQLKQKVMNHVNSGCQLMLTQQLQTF
Procedure, shortened: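 AP-1 reporter tested in C3H10T1/2 cells under the same conditions as the Gli1/Gli-Luc assay: 24 h compound exposure and dual-luciferase read-out normalized to DMSO.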

[7] = Half life in CD-1 mouse liver microsomes; assay type: ADME, Microsome
Procedure, shortened: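 CD-1 female mouse liver microsomes at 0.6329 mg/mL protein in 0.1 M potassium phosphate pH 7.4 with EDTA. Compound at 1 µM, reaction started with NADPH regenerating system at 37 °C and sampled at 0, 0.5, 1 and 2 h in triplicate. Quenched with cold acetonitrile containing ketoconazole internal standard and analysed by UPLC-MS SIR. ke taken from log-linear regression, t1/2 = ln2/ke.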

Caco-2 [8] = test: Efflux ratio of permeability from basolateral to apical side over apical to basolateral side in human Caco-2 cells at pH 7.4; conditions: caco-2, pH 7.4
[9] = Permeability in buffer of pH 7.4 by PAMPA; assay type: ADME; conditions: for Papp: read-out: permeability
Procedure, shortened: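 Double-Sink PAMPA: DMSO stock diluted 200-fold into system solution buffer pH 7.4 in the donor plate, with acceptor sink buffer pH 7.4. Incubated 0.5 h at room temperature with stirring. Donor and acceptor concentrations measured by UV (230–500 nm), triplicates.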

Caco-2 [10] = test: Apparent permeability from apical to basolateral side of human Caco-2 cells at pH 7.4; assay type: ADME, cell-based; conditions: caco-2, pH 7.4; procedure, shortened: as §3
[11] = Inhibition of HDAC up to 40 uM
SJRH30 [12] = test: Inhibition of Bcl2 expression in human Rh30 cells at 10 to 40 uM after 24 hrs by RT-PCR analysis; assay type: functional, cell-based
Procedure, shortened: (§4)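 Rh30 cells in 6-well plates treated with compound or DMSO for 24 h. Total RNA (250 ng) reverse-transcribed after DNase removal, then SYBR Green real-time PCR with primers at 200 nM. Target mRNA normalized to GAPDH and to the DMSO control by the 2^-ΔΔCt method. Duplicate data.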

[13] = biological target: T1, Zinc finger protein GLI1 (Homo sapiens); test: Inhibition of human Gli1-mediated transcriptional activity in human Rh30 cells at 10 to 20 uM after 24 hrs by luciferase reporter gene assay; assay type: cell-based; procedure, shortened: as §1
C3H 10T1/2 [14] = test: Inhibition of Hh signal-induced alkaline phosphatase activity in mouse C3H10T1/2 cells at 10 uM after 4 days; assay type: functional, cell-based
SJRH30 [15] = test: Inhibition of Ptch1 expression in human Rh30 cells at 10 to 40 uM after 24 hrs by RT-PCR analysis; assay type: functional, cell-based; procedure, shortened: as §4
SJRH30 [16] = test: Inhibition of cyclinD1 expression in human Rh30 cells at 10 to 40 uM after 24 hrs by RT-PCR analysis; assay type: functional, cell-based; procedure, shortened: as §4

inhibition [1]: inactive | IC50 (C3H 10T1/2 [2]): 100 nM
Structure (SMILES): COc1cc(OC)cc(C(=O)Nc2ccc(Cl)c(-c3nc4cc(N(C)C)ccc4[nH]3)c2)c1

inhibition [3]: Active
Structure (SMILES): CC(CNC(=O)c1cccc2cc[nH]c12)c1cccc(C(=O)c2ccccc2)c1 (configuration not stated)

Structure (SMILES): CCCN(C(=O)C(C)c1cccc(C(=O)c2ccccc2)c1)c1cccc2[nH]ccc12 (configuration not stated)
Activity (BJ): Non-toxic | Activity (SJRH30 [4]): Toxic

inhibition [3]: Active
Structure (SMILES): CC(CNC(=O)c1cc2ccccc2[nH]1)c1cccc(C(=O)c2ccccc2)c1 (configuration not stated)
Activity (BJ): Non-toxic | Activity (SJRH30 [4]): Toxic

inhibition [3]: Active
Structure (SMILES): CC(CNC(=O)c1cccc2[nH]ccc12)c1cccc(C(=O)c2ccccc2)c1 (configuration not stated)

Papp (Caco-2 [5]): 2.7 ×10⁻⁶ cm/s | inhibition [6]: inactive | inhibition [3]: Active | t1/2 [7]: 0.6 h | Ratio (Caco-2 [8]): 0.46 | permeability [9]: 47% | Papp [9]: 52.1 ×10⁻⁶ cm/s | Papp (Caco-2 [10]): 5.8 ×10⁻⁶ cm/s
Structure (SMILES): CC(CNC(=O)c1ccc2[nH]ccc2c1)c1cccc(C(=O)c2ccccc2)c1 (configuration not stated)
Activity (BJ): Non-toxic | Activity (SJRH30 [4]): Toxic

inhibition [3]: inactive
Structure (SMILES): CC(CNC(=O)Cc1ccc2[nH]ccc2c1)c1cccc(C(=O)c2ccccc2)c1 (configuration not stated)

permeability [9]: 33%
Structure (SMILES): NC(=O)N1c2ccccc2C=Cc2ccccc21 [CARBAMAZEPINE]

Papp (Caco-2 [5]): 5.8 ×10⁻⁶ cm/s | inhibition [11]: inactive | Ratio (Caco-2 [8]): 0.45 | permeability [9]: 92% | Papp [9]: 60.2 ×10⁻⁶ cm/s | Papp (Caco-2 [10]): 13 ×10⁻⁶ cm/s
Structure (SMILES): CC(C(=O)NCCc1ccc(O)cc1)c1cccc(C(=O)c2ccccc2)c1 (configuration not stated)
Activity (BJ): Non-toxic | Activity (SJRH30 [4]): Toxic

inhibition [11]: inactive | inhibition [6]: inactive | inhibition [13]: Active | t1/2 [7]: 1.8 h | permeability [9]: 80% | Papp [9]: 71.4 ×10⁻⁶ cm/s
Structure (SMILES): CCCN(C(=O)C(C)c1cccc(C(=O)c2ccccc2)c1)c1ccc2cc[nH]c2c1 (configuration not stated)
Activity (BJ): Non-toxic | inhibition (SJRH30 [12]): Active | inhibition (C3H 10T1/2 [14]): inactive | inhibition (SJRH30 [15]): Active | Activity (SJRH30 [4]): Toxic | inhibition (SJRH30 [16]): Active

inhibition [3]: Active
Structure (SMILES): CC(CNC(=O)c1ccc2cc[nH]c2c1)c1cccc(C(=O)c2ccccc2)c1 (configuration not stated)
Activity (BJ): Non-toxic | Activity (SJRH30 [4]): Toxic

Structure (SMILES): CC(C(=O)Nc1ccc2[nH]ccc2c1)c1cccc(C(=O)c2ccccc2)c1 (configuration not stated)
Activity (BJ): Non-toxic | Activity (SJRH30 [4]): Toxic

Papp (Caco-2 [5]): 3.9 ×10⁻⁶ cm/s | inhibition [6]: inactive | inhibition [13]: Active | t1/2 [7]: 2.8 h | Ratio (Caco-2 [8]): 0.31 | permeability [9]: 75% | Papp [9]: 77.8 ×10⁻⁶ cm/s | Papp (Caco-2 [10]): 12.2 ×10⁻⁶ cm/s
Structure (SMILES): CC(C(=O)Nc1ccc2cc[nH]c2c1)c1cccc(C(=O)c2ccccc2)c1 (configuration not stated)
Activity (BJ): Non-toxic | inhibition (C3H 10T1/2 [14]): inactive | Activity (SJRH30 [4]): Toxic

inhibition [11]: inactive | inhibition [6]: inactive | inhibition [13]: Active | t1/2 [7]: 0.8 h
Structure (SMILES): CCCN(C(=O)C(C)c1cccc(C(=O)c2ccccc2)c1)c1ccc2[nH]ccc2c1 (configuration not stated)
Activity (BJ): Non-toxic | inhibition (C3H 10T1/2 [14]): inactive | Activity (SJRH30 [4]): Toxic

permeability [9]: 2%
Structure (SMILES): CNC(=C[N+](=O)[O-])NCCSCc1ccc(CN(C)C)o1 [RANITIDINE]

inhibition [3]: Active
Structure (SMILES): CC(CNC(=O)c1c[nH]c2ccccc12)c1cccc(C(=O)c2ccccc2)c1 (configuration not stated)
Activity (BJ): Non-toxic | Activity (SJRH30 [4]): Toxic

inhibition [11]: inactive | inhibition [1]: inactive
Structure (SMILES): CCCN(CCc1ccc(O)cc1)C(=O)C(C)c1cccc(C(=O)c2ccccc2)c1 (configuration not stated)
Activity (BJ): Non-toxic | Activity (SJRH30 [4]): Toxic
